Test results: ChEMBL document CHEMBL4330069, “Boosting the efficacy of anti-MRSA β-lactam antibiotics via an easily accessible, non-cytotoxic and orally bioavailable FtsZ inhibitor” (Eur J Med Chem, 2019)
Converted amounts (≈) assume the structure as drawn.

How the values were obtained:
Staphylococcus aureus [1] = experiment: Synergistic antibacterial activity against multidrug-resistant Staphylococcus aureus isolate 1717 in presence of cefuroxime by broth microdilution assay; type: functional
Method in brief: (§1)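 Clinical MRSA isolate panel; compound and β-lactam tested alone and in combination by CLSI broth microdilution, compounds dissolved in DMSO, growth inhibition scored by eye, run in duplicate. FIC index = FIC(compound) + FIC(drug), each the MIC in combination divided by the MIC alone; an index ≤ 0.5 was called synergy.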

Staphylococcus aureus [2] = experiment: Antibacterial activity against Staphylococcus aureus ATCC 29213 by broth microdilution assay; type: functional
Method in brief: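 Broth microdilution per CLSI guidelines; compounds dissolved in DMSO; single agents tested; growth inhibition read by eye; run in duplicate (table footnote states at least triplicates).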

Staphylococcus aureus [3] = experiment: Synergistic antibacterial activity against multidrug-resistant Staphylococcus aureus isolate 1449 in presence of cloxacillin by broth microdilution assay; type: functional; method in brief: as §1
Staphylococcus aureus [4] = experiment: Synergistic antibacterial activity against multidrug-resistant Staphylococcus aureus isolate 256 assessed as fractional Inhibitory concentration index in presence of meropenem by broth microdilution assay; type: functional
Staphylococcus aureus [5] = experiment: Synergistic antibacterial activity against multidrug-resistant Staphylococcus aureus isolate 757 assessed as fractional Inhibitory concentration index in presence of meropenem by broth microdilution assay; type: functional
Staphylococcus aureus [6] = experiment: Antibacterial activity against multidrug-resistant Staphylococcus aureus isolate 1344 by broth microdilution assay; type: functional
Method in brief: (§2)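 Broth microdilution MIC per CLSI guidelines against clinical MRSA isolates, for β-lactams and test compound alone and in combination. Compounds were dissolved in DMSO. Growth was read by eye, in duplicate. FIC index = FIC(compound) + FIC(drug); synergy defined as FIC index ≤0.5.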

Staphylococcus aureus [7] = experiment: Synergistic antibacterial activity against multidrug-resistant Staphylococcus aureus isolate 2973 assessed as fractional Inhibitory concentration index in presence of cefuroxime by broth microdilution assay; type: functional
Staphylococcus aureus [8] = experiment: Synergistic antibacterial activity against multidrug-resistant Staphylococcus aureus isolate 1136 in presence of cefuroxime by broth microdilution assay; type: functional; method in brief: as §1
Staphylococcus aureus [9] = experiment: Synergistic antibacterial activity against multidrug-resistant Staphylococcus aureus isolate 2919 assessed as fractional Inhibitory concentration index in presence of meropenem by broth microdilution assay; type: functional
Staphylococcus aureus [10] = experiment: Antibacterial activity against multidrug-resistant Staphylococcus aureus isolate 358 by broth microdilution assay; type: functional; method in brief: as §2
Staphylococcus aureus [11] = experiment: Synergistic antibacterial activity against multidrug-resistant Staphylococcus aureus isolate 3580 in presence of cefuroxime by broth microdilution assay; type: functional
Staphylococcus aureus [12] = experiment: Synergistic antibacterial activity against multidrug-resistant Staphylococcus aureus isolate 85 in presence of amoxicillin by broth microdilution assay; type: functional
Staphylococcus aureus [13] = experiment: Synergistic antibacterial activity against multidrug-resistant Staphylococcus aureus isolate 1136 assessed as fractional Inhibitory concentration index in presence of cloxacillin by broth microdilution assay; type: functional
Method in brief: (§3)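 CLSI broth microdilution run on clinical MRSA isolates with each β-lactam alone, the test agent alone, and the two combined; agents dissolved in DMSO. Growth inhibition was read by eye. FIC index = FIC(compound) + FIC(β-lactam), where each FIC is the MIC in combination divided by the MIC alone. An index ≤0.5 was taken as synergy.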

Staphylococcus aureus [14] = experiment: Synergistic antibacterial activity against multidrug-resistant Staphylococcus aureus isolate 1449 assessed as fractional Inhibitory concentration index in presence of cloxacillin by broth microdilution assay; type: functional; method in brief: as §3
Staphylococcus aureus [15] = experiment: Synergistic antibacterial activity against multidrug-resistant Staphylococcus aureus isolate 2224 in presence of methicillin by broth microdilution assay; type: functional; method in brief: as §1
Staphylococcus aureus [16] = experiment: Synergistic antibacterial activity against multidrug-resistant Staphylococcus aureus isolate 1402 assessed as fractional Inhibitory concentration index in presence of cloxacillin by broth microdilution assay; type: functional; method in brief: as §3
Staphylococcus aureus [17] = experiment: Synergistic antibacterial activity against multidrug-resistant Staphylococcus aureus isolate 1344 assessed as fractional Inhibitory concentration index in presence of amoxicillin by broth microdilution assay; type: functional; method in brief: as §3
Staphylococcus aureus [18] = experiment: Synergistic antibacterial activity against multidrug-resistant Staphylococcus aureus isolate 256 assessed as fractional Inhibitory concentration index in presence of methicillin by broth microdilution assay; type: functional
Staphylococcus aureus [19] = experiment: Synergistic antibacterial activity against multidrug-resistant Staphylococcus aureus isolate 3589 assessed as fractional Inhibitory concentration index in presence of meropenem by broth microdilution assay; type: functional
Staphylococcus aureus [20] = experiment: Antibacterial activity against multidrug-resistant Staphylococcus aureus isolate 85 by broth microdilution assay; type: functional; method in brief: as §2
[21] = AUC (0 to infinity) in Sprague-Dawley rat at 50 mg/kg, po by UPLC-MS/MS analysis; type: ADME, organism-based; set-up: dose 50 mg/kg, route oral, time infinity; conditions: in vivo
Staphylococcus aureus [22] = experiment: Synergistic antibacterial activity against multidrug-resistant Staphylococcus aureus isolate 2516 assessed as fractional Inhibitory concentration index in presence of methicillin by broth microdilution assay; type: functional; method in brief: as §3
Staphylococcus aureus [23] = experiment: Synergistic antibacterial activity against multidrug-resistant Staphylococcus aureus isolate 254 assessed as fractional Inhibitory concentration index in presence of meropenem by broth microdilution assay; type: functional
Staphylococcus aureus [24] = experiment: Synergistic antibacterial activity against multidrug-resistant Staphylococcus aureus isolate 1344 assessed as fractional Inhibitory concentration index in presence of cloxacillin by broth microdilution assay; type: functional; method in brief: as §3
Staphylococcus aureus [25] = experiment: Synergistic antibacterial activity against multidrug-resistant Staphylococcus aureus isolate 3332 assessed as fractional Inhibitory concentration index in presence of cloxacillin by broth microdilution assay; type: functional
Staphylococcus aureus [26] = experiment: Synergistic antibacterial activity against multidrug-resistant Staphylococcus aureus isolate 1717 in presence of methicillin by broth microdilution assay; type: functional; method in brief: as §1
Staphylococcus aureus [27] = experiment: Synergistic antibacterial activity against multidrug-resistant Staphylococcus aureus isolate 2901 in presence of methicillin by broth microdilution assay; type: functional
Method in brief: (§4)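 CLSI broth microdilution on clinical MRSA isolates. MICs were measured for the β-lactam alone, the test agent alone and the two combined. Compounds were dissolved in DMSO, and growth inhibition was scored by eye. FIC index is the sum, over both agents, of MIC in combination divided by MIC alone. An FIC index ≤0.5 was taken as synergy.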

Staphylococcus aureus [28] = experiment: Synergistic antibacterial activity against multidrug-resistant Staphylococcus aureus isolate 254 assessed as fractional Inhibitory concentration index in presence of amoxicillin by broth microdilution assay; type: functional
Staphylococcus aureus [29] = experiment: Synergistic antibacterial activity against multidrug-resistant Staphylococcus aureus isolate 2973 in presence of cloxacillin by broth microdilution assay; type: functional; method in brief: as §4
Staphylococcus aureus [30] = experiment: Antibacterial activity against Staphylococcus aureus ATCC 29213 harboring FtsZ 64 mutation after 20 hrs; type: functional; conditions: ATCC 29213, 20 h
Method in brief: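 Broth microdilution MIC per CLSI guidelines, compounds dissolved in DMSO. Resistant mutants were selected by serial passage of ATCC 29213 in LB at 37 °C with shaking at 250 rpm. Each 20 h culture started at half the MIC, and the concentration was doubled at each transfer. Growth inhibition was read by eye, in duplicate.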

Staphylococcus aureus [31] = experiment: Synergistic antibacterial activity against multidrug-resistant Staphylococcus aureus isolate 3580 assessed as fractional Inhibitory concentration index in presence of meropenem by broth microdilution assay; type: functional
Staphylococcus aureus [32] = experiment: Synergistic antibacterial activity against multidrug-resistant Staphylococcus aureus isolate 231 assessed as fractional Inhibitory concentration index in presence of amoxicillin by broth microdilution assay; type: functional; method in brief: as §3
Staphylococcus aureus [33] = experiment: Synergistic antibacterial activity against multidrug-resistant Staphylococcus aureus isolate 3267 in presence of amoxicillin by broth microdilution assay; type: functional; method in brief: as §4
Staphylococcus aureus [34] = experiment: Synergistic antibacterial activity against multidrug-resistant Staphylococcus aureus isolate 231 in presence of cefuroxime by broth microdilution assay; type: functional; method in brief: as §1
Staphylococcus aureus [35] = experiment: Synergistic antibacterial activity against multidrug-resistant Staphylococcus aureus isolate 417 assessed as fractional Inhibitory concentration index in presence of amoxicillin by broth microdilution assay; type: functional

Q: Which results are given for CCCCCCCCCNc1ccc(F)c(C(N)=O)c1F?
A: MIC (Staphylococcus aureus [1]): 2 µg/mL; MIC (Staphylococcus aureus [2]): 3.1 µM (≈ 0.925 µg/mL); MIC (Staphylococcus aureus [3]): 0.5 µg/mL; fractional inhibitory concentration index (FICI) (Staphylococcus aureus [4]): 4; fractional inhibitory concentration index (FICI) (Staphylococcus aureus [5]): 4.1; MIC (Staphylococcus aureus [6]): 16 µg/mL (≈ 53.6 µM); fractional inhibitory concentration index (FICI) (Staphylococcus aureus [7]): 0.5; MIC (Staphylococcus aureus [8]): 2 µg/mL; fractional inhibitory concentration index (FICI) (Staphylococcus aureus [9]): 4.3; MIC (Staphylococcus aureus [10]): 16 µg/mL (≈ 53.6 µM); MIC (Staphylococcus aureus [11]): 2 µg/mL; MIC (Staphylococcus aureus [12]): 8 µg/mL; fractional inhibitory concentration index (FICI) (Staphylococcus aureus [13]): 0.4; fractional inhibitory concentration index (FICI) (Staphylococcus aureus [14]): 0.6; MIC (Staphylococcus aureus [15]): 2 µg/mL; fractional inhibitory concentration index (FICI) (Staphylococcus aureus [16]): 0.8; fractional inhibitory concentration index (FICI) (Staphylococcus aureus [17]): 1.1; fractional inhibitory concentration index (FICI) (Staphylococcus aureus [18]): 0; fractional inhibitory concentration index (FICI) (Staphylococcus aureus [19]): 1.5; MIC (Staphylococcus aureus [20]): 1020 µg/mL (≈ 3430 µM); AUC(0-inf) [21]: 10300 ng·h/mL; fractional inhibitory concentration index (FICI) (Staphylococcus aureus [22]): 0.2; fractional inhibitory concentration index (FICI) (Staphylococcus aureus [23]): 1.5; fractional inhibitory concentration index (FICI) (Staphylococcus aureus [24]): 0.1; fractional inhibitory concentration index (FICI) (Staphylococcus aureus [25]): 0.4; MIC (Staphylococcus aureus [26]): 2 µg/mL; MIC (Staphylococcus aureus [27]): 2 µg/mL; fractional inhibitory concentration index (FICI) (Staphylococcus aureus [28]): 0.6; MIC (Staphylococcus aureus [29]): 1 µg/mL; MIC (Staphylococcus aureus [30]): 64 µg/mL (≈ 214 µM); fractional inhibitory concentration index (FICI) (Staphylococcus aureus [31]): 1.3; fractional inhibitory concentration index (FICI) (Staphylococcus aureus [32]): 0.5; MIC (Staphylococcus aureus [33]): 2 µg/mL; MIC (Staphylococcus aureus [34]): 4 µg/mL; fractional inhibitory concentration index (FICI) (Staphylococcus aureus [35]): 0.3
